Assay results published in ChEMBL document CHEMBL1828627, “High-throughput-screening-based identification and structure-activity relationship characterization defined (S)-2-(1-aminoisobutyl)-1-(3-chlorobenzyl)benzimidazole as a highly antimycotic agent nontoxic to cell lines” (J Med Chem, 2011).
Values after ≈ are worked out from the molar mass of the structure shown. Active and inactive are the calls of the source.

What was measured:
Candida albicans [1] = assay: Antifungal activity against Candida albicans AN 1699 by broth dilution method; type: functional
Outline: (§1)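 MICs by broth microdilution following CLSI M27-A3 for yeasts, with fluconazole as the reference antifungal. Panel covered type strains and clinical isolates of Candida spp. (21 strains). Reference control strains: C. albicans DSMZ 11949, C. glabrata ATCC 90030, C. parapsilosis 22019 and 90018, Issatchenkia orientalis ATCC 6258. MIC in μg/mL; averages given as geometric means.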

Candida albicans [2] = assay: Antifungal activity against Candida albicans Jg 32570 by broth dilution method; type: functional; outline: as §1
Candida parapsilosis [3] = assay: Antifungal activity against Candida parapsilosis 90018 by broth dilution method; type: functional; conditions: Lodderomyces parapsilosis; outline: as §1
Candida albicans [4] = assay: Antifungal activity against Candida albicans AN 562 by broth dilution method; type: functional; outline: as §1
Candida albicans [5] = assay: Antifungal activity against Candida albicans CA21 by broth dilution method; type: functional; outline: as §1
Candida albicans [6] = assay: Antifungal activity against Candida albicans CA20 by broth dilution method; type: functional; outline: as §1
Candida parapsilosis [7] = assay: Antifungal activity against Candida parapsilosis 22019 by broth dilution method; type: functional; conditions: Lodderomyces parapsilosis; outline: as §1
Candida albicans [8] = assay: Antifungal activity against Candida albicans DSMZ 11949 by broth dilution method; type: functional; outline: as §1
Nakaseomyces glabratus [9] = assay: Antifungal activity against Candida glabrata CG 7 by broth dilution method; type: functional; outline: as §1
Pichia kudriavzevii = assay: Antifungal activity against Issatchenkia orientalis ATCC 6258 by broth dilution method; type: functional; outline: as §1
Nakaseomyces glabratus [10] = assay: Antifungal activity against Candida glabrata ATCC 90030 by broth dilution method; type: functional; outline: as §1
Nakaseomyces glabratus [11] = assay: Antifungal activity against Candida glabrata AN 8626 by broth dilution method; type: functional; outline: as §1
Candida albicans [12] = assay: Antifungal activity against Candida albicans VB 1723 by broth dilution method; type: functional; outline: as §1
Candida tropicalis = assay: Antifungal activity against Candida tropicalis AN 1946 by broth dilution method; type: functional; outline: as §1
Candida albicans [13] = assay: Antifungal activity against Candida albicans AM2001/2007 by broth dilution method; type: functional; outline: as §1
Candida albicans [14] = assay: Antifungal activity against Candida albicans MY 2902/2008 by broth dilution method; type: functional; outline: as §1
Candida parapsilosis [15] = assay: Antifungal activity against Candida parapsilosis AN 5485 by broth dilution method; type: functional; conditions: Lodderomyces parapsilosis; outline: as §1
Candida parapsilosis [16] = assay: Antifungal activity against Candida parapsilosis AV 7675 by broth dilution method; type: functional; conditions: Lodderomyces parapsilosis; outline: as §1
Candida albicans [17] = assay: Antifungal activity against Candida albicans AN 3156 by broth dilution method; type: functional; outline: as §1
Candida albicans [18] = assay: Antifungal activity against Candida albicans AN 1994 by broth dilution method; type: functional; outline: as §1
Candida albicans [19] = assay: Antifungal activity against Candida albicans SCS 71865 L by broth dilution method; type: functional; outline: as §1
Candida albicans [20] = assay: Antifungal activity against Candida albicans SC5314 infected in HeLa cells at 20 uM after 5 days by fluorescein diacetate assay; type: functional, organism-based
Outline: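 Primary HTS: HeLa cells co-incubated with C. albicans plus a single compound at ~20 μM for 5 days. Viability checked microscopically at 18 h and quantified at day 5 by fluorescein diacetate fluorescence. Wells also scanned visually for yeast growth. Hit criterion: >40% signal relative to the uninfected untreated HeLa (~100%) and infected untreated HeLa (~0%) controls.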

Candida albicans [21] = assay: Antifungal activity against Candida albicans SC5314 infected in HeLa cells after 5 days by fluorescein diacetate assay; type: functional, organism-based; conditions: Candida albicans, SC5314, HeLa, 120 h; read-out: IC50
Outline: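 HeLa cells co-incubated with C. albicans and compound for 5 days. Dose–response from resynthesized compounds. Host-cell viability checked microscopically at 18 h, then quantified at day 5 by fluorescein diacetate conversion to a fluorophore by live cells. Wells also inspected visually for yeast growth. Controls: untreated uninfected HeLa (~100%) and untreated infected HeLa (~0%). IC50 derived from infected cells; CC50 as half-maximal cytotoxic concentration.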

[22] = Cytotoxicity against human HeLa cells assessed as cell viability after 5 days by fluorescein diacetate assay; type: cell-based
[23] = Selectivity index of CC50 for human HeLa cells to IC50 for Candida albicans SC5314 infected in HeLa cells
Outline: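 Selectivity index calculated as CC50/IC50. CC50 is the half-maximal cytotoxic concentration in HeLa cells; IC50 is the half-maximal antimycotic concentration in the C. albicans–infected HeLa assay. Both come from 5-day fluorescein diacetate viability readouts.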

OC(Cn1cncn1)(Cn1cncn1)c1ccc(F)cc1F [FLUCONAZOLE]
MIC (Candida albicans [1]): 8 µg/mL (≈ 26.1 µM)
MIC (Candida albicans [2]): 128 µg/mL (≈ 418 µM)
MIC (Candida parapsilosis [3]): 0.25 µg/mL (≈ 0.816 µM)
MIC (Candida albicans [4]): 1 µg/mL (≈ 3.27 µM)
MIC (Candida albicans [5]): 0.125 µg/mL (≈ 0.408 µM)
MIC (Candida albicans [6]): 0.125 µg/mL (≈ 0.408 µM)
MIC (Candida parapsilosis [7]): 1 µg/mL (≈ 3.27 µM)
MIC (Candida albicans [8]): 2 µg/mL (≈ 6.53 µM)
MIC (Nakaseomyces glabratus [9]): 4 µg/mL (≈ 13.1 µM)
MIC (Pichia kudriavzevii): 0.25 µg/mL (≈ 0.816 µM)
MIC (Nakaseomyces glabratus [10]): 0.125 µg/mL (≈ 0.408 µM)
MIC (Nakaseomyces glabratus [11]): 4 µg/mL (≈ 13.1 µM)
MIC (Candida albicans [12]): 0.5 µg/mL (≈ 1.63 µM)
MIC (Candida tropicalis): 128 µg/mL (≈ 418 µM)
MIC (Candida albicans [13]): 0.5 µg/mL (≈ 1.63 µM)
MIC (Candida albicans [14]): 0.5 µg/mL (≈ 1.63 µM)
MIC (Candida parapsilosis [15]): 0.25 µg/mL (≈ 0.816 µM)
MIC (Candida parapsilosis [16]): 2 µg/mL (≈ 6.53 µM)
MIC (Candida albicans [17]): 8 µg/mL (≈ 26.1 µM)
MIC (Candida albicans [18]): 128 µg/mL (≈ 418 µM)
MIC (Candida albicans [19]): 0.125 µg/mL (≈ 0.408 µM)

CCC[C@H](N)c1nc2ccccc2n1Cc1ccc(Cl)cc1
inhibition (Candida albicans [20]): inactive
IC50 (Candida albicans [21]): 2 µM
CC50 at 120 h [22]: 28 µM
Ratio CC50/IC50 [23]: 14

CCC(C)[C@H](N)c1nc2cc(Cl)c(Cl)cc2n1Cc1cccc(Cl)c1 (stereo partly drawn)
inhibition (Candida albicans [20]): inactive

CC(C)[C@H](N)c1nc2cc(Cl)c(Cl)cc2n1Cc1cccc(F)c1
inhibition (Candida albicans [20]): inactive

Cc1cccc(Cn2c(C(C)(C)N)nc3cc(C(F)(F)F)ccc32)c1
inhibition (Candida albicans [20]): inactive

CCC[C@H](N)c1nc2cc(C(F)(F)F)ccc2n1Cc1cccc(Cl)c1
inhibition (Candida albicans [20]): inactive

CC(C)(N)c1nc2ccccc2n1Cc1cccc(F)c1
inhibition (Candida albicans [20]): inactive

CCC(C)[C@H](N)c1nc2ccccc2n1Cc1cccc(Cl)c1 (stereo partly drawn)
inhibition (Candida albicans [20]): inactive

COc1cccc(Cn2c([C@@H](N)C(C)C)nc3cc(C(F)(F)F)ccc32)c1
inhibition (Candida albicans [20]): inactive

CC(C)[C@H](N)c1nc2ccccc2n1Cc1cccc(F)c1
MIC (Candida albicans [1]): 16 µg/mL (≈ 53.8 µM)
MIC (Candida albicans [2]): 128 µg/mL (≈ 430 µM)
MIC (Candida parapsilosis [3]): 16 µg/mL (≈ 53.8 µM)
MIC (Candida albicans [4]): 16 µg/mL (≈ 53.8 µM)
MIC (Candida albicans [5]): 0.125 µg/mL (≈ 0.42 µM)
MIC (Candida albicans [6]): 0.125 µg/mL (≈ 0.42 µM)
MIC (Candida parapsilosis [7]): 16 µg/mL (≈ 53.8 µM)
inhibition (Candida albicans [20]): inactive
MIC (Candida albicans [8]): 16 µg/mL (≈ 53.8 µM)
MIC (Nakaseomyces glabratus [9]): 64 µg/mL (≈ 215 µM)
MIC (Pichia kudriavzevii): 16 µg/mL (≈ 53.8 µM)
MIC (Nakaseomyces glabratus [10]): 8 µg/mL (≈ 26.9 µM)
IC50 (Candida albicans [21]): 2.2 µM
MIC (Nakaseomyces glabratus [11]): 16 µg/mL (≈ 53.8 µM)
MIC (Candida albicans [12]): 4 µg/mL (≈ 13.5 µM)
MIC (Candida tropicalis): 32 µg/mL (≈ 108 µM)
MIC (Candida albicans [13]): 4 µg/mL (≈ 13.5 µM)
MIC (Candida albicans [14]): 16 µg/mL (≈ 53.8 µM)
MIC (Candida parapsilosis [15]): 16 µg/mL (≈ 53.8 µM)
CC50 at 120 h [22]: 20.6 µM
MIC (Candida parapsilosis [16]): 128 µg/mL (≈ 430 µM)
Ratio CC50/IC50 [23]: 9.4
MIC (Candida albicans [17]): 16 µg/mL (≈ 53.8 µM)
MIC (Candida albicans [18]): 2 µg/mL (≈ 6.73 µM)
MIC (Candida albicans [19]): 16 µg/mL (≈ 53.8 µM)

CC(C)C[C@H](N)c1nc2ccccc2n1Cc1cccc(F)c1
inhibition (Candida albicans [20]): inactive
